# Results published in ChEMBL document CHEMBL4732148 (Eur J Med Chem, 2021).
# Activity calls are given as the source filed them. The rule behind the calls is not given here.
# Assays:
# [1] = Cytotoxicity against human Huh-7 cells assessed as reduction in cell viability measured after 48 hrs by celltiter-glo assay; type: cell-based; conditions: read-out: TC50
# Hepatitis C virus [2] = assay: Antiviral activity against HCV infected in human Huh-7 cells assessed as reduction in viral replication measured after 48 hrs by luciferase reporter gene assay; type: functional, organism-based, Hepacivirus hominis; conditions: Huh-7, 48 h
# Method in brief: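 Replicon-bearing Huh7 cells seeded at 10,000/well and allowed to attach for 24 h at 37 °C. Triplicate biological wells then treated 48 h with compound in DMEM, 10% FBS, 0.5% DMSO final. Bright-Glo luminescence expressed relative to untreated cells. IC50 from a four-parameter logistic fit.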
# [3] = Cytotoxicity against human BXPC-3 cells assessed as reduction in cell viability measured after 96 hrs by celltiter-glo assay; type: cell-based; conditions: read-out: TC50
# [4] = Stability in pH 1 aqueous buffer assessed as parent compound remaining at 200 uM measured after 4 hrs by UV spectrophotometry; type: physicochemical; conditions: read-out: Stabilty
# Method in brief: (§1)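 Compound diluted to […] in aqueous buffers at pH 1.0, 2.0, 4.0, 6.0 or 8.0 and held 4 h at 40 °C. Intact prodrug separated by reverse-phase HPLC. 260 nm peak area after incubation compared with untreated prodrug, giving % remaining.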
# [5] = Stability in pH 4 aqueous buffer assessed as parent compound remaining at 200 uM measured after 4 hrs by UV spectrophotometry; type: physicochemical; conditions: read-out: Stabilty; method in brief: as §1
# [6] = Ratio of gemcitabine TC50 to test compound TC50 for cytotoxicity against human MCF7 cells assessed as reduction in cell viability; type: cell-based
# [7] = Stability in pH 8 aqueous buffer assessed as parent compound remaining at 200 uM measured after 4 hrs by UV spectrophotometry; type: physicochemical; conditions: read-out: Stabilty; method in brief: as §1
# HepG2 = assay: Cytotoxicity against human HepG2 cells assessed as reduction in cell viability measured after 96 hrs by celltiter-glo assay; type: functional; conditions: read-out: TC50 (the source's name)
# [8] = Cytotoxicity against HEK293 cells assessed as reduction in cell viability measured after 96 hrs by celltiter-glo assay; type: cell-based; conditions: human, read-out: TC50
# [9] = Stability in pH 2 aqueous buffer assessed as parent compound remaining at 200 uM measured after 4 hrs by UV spectrophotometry; type: physicochemical; conditions: read-out: Stabilty; method in brief: as §1
# [10] = Stability in pH 6 aqueous buffer assessed as parent compound remaining at 200 uM measured after 4 hrs by UV spectrophotometry; type: physicochemical; conditions: read-out: Stabilty; method in brief: as §1
# [11] = Cytotoxicity against human MCF7 cells assessed as reduction in cell viability measured after 96 hrs by celltiter-glo assay; type: cell-based; conditions: read-out: TC50
# [12] = Ratio of gemcitabine TC50 to test compound TC50 for cytotoxicity against human BXPC-3 cells assessed as reduction in cell viability; type: cell-based
# [13] = Toxicity in human Huh-7 cells assessed as reduction in cell viability measured after 96 hrs by celltiter-glo assay; type: cell-based; conditions: read-out: TC50
# Hepatitis C virus [14] = assay: Antiviral activity against HCV infected in human Huh-7 cells assessed as reduction in viral replication at 25 to 1000 nM measured after 48 hrs in presence of cytidine by luciferase reporter gene assay; type: functional, organism-based; conditions: Hepacivirus hominis, dose 25-1000 nM
# Method in brief: (§2)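 Huh7 cells carrying an HCV luciferase replicon, grown in DMEM with 10% FBS and G418. Cells treated 48 h continuously with compound at 25–1,000 nM, either alone or together with 50 µM cytidine or 2′-deoxycytidine. Luciferase activity read in lysates. Three biological replicates, SD.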
# Hepatitis C virus [15] = assay: Antiviral activity against HCV infected in human Huh-7 cells assessed as reduction in viral replication at 25 to 1000 nM measured after 48 hrs in presence of deoxycytidine by luciferase reporter gene assay; type: functional, organism-based; conditions: Hepacivirus hominis, dose 25-1000 nM; method in brief: as §2
# [16] = Cytotoxicity against human Huh-7 cells assessed as reduction in cell viability measured after 48 hrs in presence of ENT1 inhibitor NBTI […]; type: cell-based; conditions: with NBTI (ENT1 inhibitor; concentration not stated), read-out: TC50
# Hepatitis C virus [17] = assay: Antiviral activity against HCV infected in human Huh-7 cells assessed as reduction in viral replication preincubated for 2 hrs followed by replacement with fresh culture medium and measured after 46 hrs by luciferase reporter gene assay; type: functional, organism-based, Hepacivirus hominis
# Method in brief: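 HCV luciferase-replicon Huh7 cells were seeded at 10,000 cells/well and allowed 24 h to attach. Three biological replicates were exposed to graded compound in DMEM/10% FBS/0.5% DMSO for 2 h only, then the medium was replaced with fresh growth medium for 46 h at 37 °C.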
# Hepatitis C virus [18] = assay: Ratio of IC50 for antiviral activity against HCV infected in human Huh-7 cells assessed as reduction in viral replication preincubated for 2 hrs followed by replacement with fresh culture medium and measured after 46 hrs by luciferase reporter gene assay to IC50 for antiviral activity against HCV infected in human Huh-7 cells assessed as reduction in viral replication measured after 48 hrs by …; type: functional, Hepacivirus hominis
# Hepatitis C virus [19] = assay: Antiviral activity against HCV infected in human Huh-7 cells assessed as reduction in viral replication at 500 nM measured after 48 hrs by luciferase reporter gene assay; type: functional, organism-based; conditions: Hepacivirus hominis
# Method in brief: (§3)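 Huh7 luciferase replicon cells treated with 500 nM compound or mock for up to 48 h. Cells were lysed at various times and the lysates snap-frozen in liquid nitrogen. All lysates were then assayed for luciferase together.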
# Hepatitis C virus [20] = assay: Antiviral activity against HCV infected in human Huh-7 cells assessed as reduction in viral replication at 500 nM measured after 24 to 30 hrs by luciferase reporter gene assay; type: functional, Hepacivirus hominis; set-up: scale not given: the % may be the effect or the level left; conditions: time 24-30 hrs; method in brief: as §3
IC50 (Hepatitis C virus [2]) [nM],Structure (SMILES),CC50 at 48 h [1] [µM],other results
340,O=C(Nc1ccn([C@@H]2O[C@H](CO)[C@@H](O)C2(F)F)c(=O)n1)c1c(Br)ccc2c1OCO2,2210,
127,O=C(Nc1ccn([C@@H]2O[C@H](CO)[C@@H](O)C2(F)F)c(=O)n1)c1ccc2c(c1)OCCO2,855,"CC50 at 96 h [3]: 1.2 µM; remaining at 4 h, 200 µM [4]: 71%; remaining at 4 h, 200 µM [5]: 100%; selectivity ratio [6]: ≤ 24; remaining at 4 h, 200 µM [7]: 100%; CC50 (HepG2): 1.1 µM; CC50 at 96 h [8]: 5.6 µM; remaining at 4 h, 200 µM [9]: 100%; remaining at 4 h, 200 µM [10]: 100%; CC50 at 96 h [11]: 1.4 µM; selectivity ratio [12]: ≤ 620; CC50 at 96 h [13]: 3.3 µM"
177,CC1(C)Cc2ccc(C(=O)Nc3ccn([C@@H]4O[C@H](CO)[C@@H](O)C4(F)F)c(=O)n3)cc2O1,1160,
91.5,O=C(Nc1ccn([C@@H]2O[C@H](CO)[C@@H](O)C2(F)F)c(=O)n1)c1ccc2c(c1)OCCCO2,881,
77.5,O=C(Nc1ccn([C@@H]2O[C@H](CO)[C@@H](O)C2(F)F)c(=O)n1)c1ccc(Cl)cc1Cl,> 100,
37.6,O=C(Nc1ccn([C@@H]2O[C@H](CO)[C@@H](O)C2(F)F)c(=O)n1)c1ccc(Cl)cc1,138,
161,O=C(Nc1ccn([C@@H]2O[C@H](CO)[C@@H](O)C2(F)F)c(=O)n1)c1cccc2c1CCCC2,92,
58.6,O=C(Nc1ccn([C@@H]2O[C@H](CO)[C@@H](O)C2(F)F)c(=O)n1)c1ccc2c(c1)CCC2,378,
1690,Cc1cc2c(cc1C(=O)Nc1ccn([C@@H]3O[C@H](CO)[C@@H](O)C3(F)F)c(=O)n1)OCCO2,626,
43.1,Cc1ccc(C(=O)Nc2ccn([C@@H]3O[C@H](CO)[C@@H](O)C3(F)F)c(=O)n2)cc1,329,CC50 at 48 h [16]: 240 µM
46.4,O=C(Nc1ccn([C@@H]2O[C@H](CO)[C@@H](O)C2(F)F)c(=O)n1)c1ccc2c(c1)OC(F)(F)O2,188,
46.7,O=C(Nc1ccn([C@@H]2O[C@H](CO)[C@@H](O)C2(F)F)c(=O)n1)c1cc2c(cc1[N+](=O)[O-])OCO2,> 500,
17.4,O=C(Nc1ccn([C@@H]2O[C@H](CO)[C@@H](O)C2(F)F)c(=O)n1)c1ccc(Cl)c(Cl)c1,> 100,
25.5,O=C(Nc1ccn([C@@H]2O[C@H](CO)[C@@H](O)C2(F)F)c(=O)n1)c1cc(Cl)cc(Cl)c1,110,"remaining at 4 h, 200 µM [4]: 35%; remaining at 4 h, 200 µM [5]: 98.4%; selectivity ratio [6]: ≤ 24; remaining at 4 h, 200 µM [7]: 35.4%; Activity (Hepatitis C virus [19]): Active; CC50 (HepG2): 0.6 µM; CC50 at 96 h [8]: 1.2 µM; remaining at 4 h, 200 µM [9]: 82%; remaining at 4 h, 200 µM [10]: 99.6%; CC50 at 96 h [11]: 0.33 µM; Activity (Hepatitis C virus [20]): 50%; Activity (Hepatitis C virus [14]): inactive; Activity (Hepatitis C virus [15]): inactive; CC50 at 96 h [13]: 4.2 µM"
19.3,COc1c(Cl)cc(C(=O)Nc2ccn([C@@H]3O[C@H](CO)[C@@H](O)C3(F)F)c(=O)n2)cc1Cl,> 100,
145,O=C(Nc1ccn([C@@H]2O[C@H](CO)[C@@H](O)C2(F)F)c(=O)n1)c1ccc2c(c1)CCO2,954,
185,O=C(Nc1ccn([C@@H]2O[C@H](CO)[C@@H](O)C2(F)F)c(=O)n1)c1ccc2cc(Br)ccc2c1,74,

# Second part, the compound before the results:
Structure (SMILES),IC50 (Hepatitis C virus [2]) [nM],CC50 at 48 h [1] [µM],other results
O=C(Nc1ccn([C@@H]2O[C@H](CO)[C@@H](O)C2(F)F)c(=O)n1)c1ccc2c(c1)C(=O)c1ccccc1C2=O,12.8,249,
COc1ccc2cc(C(=O)Nc3ccn([C@@H]4O[C@H](CO)[C@@H](O)C4(F)F)c(=O)n3)ccc2c1,93.5,168,
COc1ccc(C(=O)Nc2ccn([C@@H]3O[C@H](CO)[C@@H](O)C3(F)F)c(=O)n2)cc1,60,572,
COc1cc(OC)cc(C(=O)Nc2ccn([C@@H]3O[C@H](CO)[C@@H](O)C3(F)F)c(=O)n2)c1,73.4,962,selectivity ratio [6]: ≤ 24; CC50 (HepG2): 3 µM; CC50 at 96 h [8]: 4 µM; CC50 at 96 h [11]: 1.6 µM; Activity (Hepatitis C virus [14]): inactive; Activity (Hepatitis C virus [15]): inactive; CC50 at 96 h [13]: 18.5 µM
O=C(Nc1ccn([C@@H]2O[C@H](CO)[C@@H](O)C2(F)F)c(=O)n1)c1ccc2ccccc2c1,126,125,
O=C(Nc1ccn([C@@H]2O[C@H](CO)[C@@H](O)C2(F)F)c(=O)n1)C1Cc2ccccc2C1,10,> 500,
COc1cccc(OC)c1C(=O)Nc1ccn([C@@H]2O[C@H](CO)[C@@H](O)C2(F)F)c(=O)n1,451,4580,
COC(=O)N[C@H](C(=O)N1CCC[C@H]1c1ncc(-c2ccc(-c3ccc(-c4cnc([C@@H]5CCCN5C(=O)[C@@H](NC(=O)OC)C(C)C)[nH]4)cc3)cc2)[nH]1)C(C)C,0.031,,
O=C(Nc1ccn([C@@H]2O[C@H](CO)[C@@H](O)C2(F)F)c(=O)n1)c1ccc2c(c1)CCCC2,86,132,
CCc1ccc(C(=O)Nc2ccn([C@@H]3O[C@H](CO)[C@@H](O)C3(F)F)c(=O)n2)cc1,58.4,490,CC50 at 48 h [16]: 360 µM
O=C(Nc1ccn([C@@H]2O[C@H](CO)[C@@H](O)C2(F)F)c(=O)n1)c1ccc2c(c1)OCO2,59.8,470,"CC50 at 96 h [3]: 0.72 µM; remaining at 4 h, 200 µM [4]: 64%; remaining at 4 h, 200 µM [5]: 100%; IC50 (Hepatitis C virus [17]): 3.1 µM; selectivity ratio [6]: ≤ 24; remaining at 4 h, 200 µM [7]: 92%; Ratio IC50 (Hepatitis C virus [18]): 51; CC50 (HepG2): 2.8 µM; CC50 at 96 h [8]: 4.1 µM; remaining at 4 h, 200 µM [9]: 100%; remaining at 4 h, 200 µM [10]: 100%; CC50 at 96 h [11]: 1.2 µM; selectivity ratio [12]: ≤ 620; CC50 at 48 h [16]: 440 µM; CC50 at 96 h [13]: 7 µM"
